Measurements collected from several papers.
Compare with care: the assays were run in different laboratories.
Read-out: cell growth or viability

With `NS(=O)(=O)c1ccc(-n2nc(C(=O)NN3C(=O)c4ccccc4C3=O)cc2-c2ccccc2)cc1` the IC50 was 35.4 µM (PaCa-2; fluorescence; 48 h).
`Cc1ncsc1-c1ccc([C@H](CC(=O)NCCCCCNC(=O)c2nc(N3CCc4cccc(C(=O)Nc5nc6ccccc6s5)c4C3)ccc2-c2cnn(CC34CC5CC(CC(C5)C3)C4)c2C)NC(=O)[C@@H]2C[C@@H](O)CN2C(=O)[C@@H](NC(=O)C2(C#N)CC2)C(C)(C)C)cc1` has an IC50 of 0.0938 µM (MOLT-4; MTS; 48 h).
For `COc1cc([C@@H]2c3cc4c(cc3[C@@H](O[C@@H]3O[C@@H]5CO[C@@H](C)O[C@H]5[C@H](O)[C@H]3O)[C@H]3COC(=O)[C@H]23)OCO4)cc(OC)c1O`, the IC50 was 0.5 µM (DU-145; MTT).
With `Cc1ncsc1-c1ccc([C@H](C)NC(=O)[C@@H]2C[C@@H](O)CN2C(=O)[C@@H](NC(=O)CCCCCCCCCCCS(=O)(=O)NC(=O)c2nc(N3CCc4cccc(C(=O)Nc5nc6ccccc6s5)c4C3)ccc2-c2cnn(CC34CC5CC(CC(C5)C3)C4)c2C)C(C)(C)C)cc1` the IC50 was 0.0701 µM (MOLT-4; MTS; 48 h).
`c1ccc(-c2cc(CNc3cccc4cccnc34)on2)cc1` has an IC50 of 33.7 µM (LN-229; MTS; 72 h).
`Cc1c(-c2ccc(N3CCc4cccc(C(=O)Nc5nc6ccccc6s5)c4C3)nc2C(=O)NCCOCCOCCOCCO)cnn1CC12CC3CC(CC(C3)C1)C2` gave an IC50 of 0.0169 µM (MOLT-4; MTS; 48 h).
`N#CC(=Cc1cn(Cc2ccc(Cl)cc2)c2ccccc12)C(=O)c1c[nH]c2ccccc12` gave an IC50 of 4.9 µM (MIA PaCa-2; MTT; 48 h).
The IC50 of `O=C(CSc1nc2ccccc2s1)N/N=C/c1ccc(OCC(=O)Nc2ccc([N+](=O)[O-])cc2)cc1` is reported as over 100 µM (MOLT-4; MTS; 72 h).
For `O=C(NO)c1ccc(Cn2cnc3c(Nc4cccc([N+](=O)[O-])c4)ncnc32)cc1`, the IC50 was 0.89 µM (Jurkat; MTT; 72 h).
The IC50 of `Nc1nnc(-c2ccccc2O)cc1N1CC2CCC(C1)N2c1ccnc(F)c1` is reported as over 1 µM (LNCaP; ATP luminescence; 7 days).
For `Cc1ncsc1-c1ccc([C@H](C)NC(=O)[C@@H]2C[C@@H](O)CN2C(=O)[C@@H](NC(=O)CCCCS(=O)(=O)NC(=O)c2nc(N3CCc4cccc(C(=O)Nc5nc6ccccc6s5)c4C3)ccc2-c2cnn(CC34CC5CC(CC(C5)C3)C4)c2C)C(C)(C)C)cc1`, the IC50 was 0.0084 µM (MOLT-4; MTS; 48 h).
For `O=c1cc(OCc2cc(-c3ccccc3)no2)c2ccccc2o1`, the IC50 was over 100 µM (LN-229; MTS; 72 h).
With `CN1C(=O)C(=O)c2cc3c(c4c2c1cc1ccccc14)OCO3` the IC50 was 61 µM (T47D; MTT; 75 h).
For `Cc1ncsc1-c1ccc([C@H](C)NC(=O)[C@@H]2C[C@@H](O)CN2C(=O)[C@@H](NC(=O)CCCCCC(=O)N2CCN(CC[C@H](CSc3ccccc3)Nc3ccc(S(=O)(=O)NC(=O)c4ccc(N5CCN(CC6=C(c7ccc(Cl)cc7)CCC(C)(C)C6)CC5)cc4)cc3S(=O)(=O)C(F)(F)F)CC2)C(C)(C)C)cc1`, the IC50 was 0.0771 µM (MOLT-4; MTS; 48 h).
The IC50 of `O=C(CSc1nc2ccccc2s1)N/N=C/c1ccc(OCC(=O)Nc2cccc(Cl)c2)cc1` is reported as 19.6 µM (LN-229; MTS; 72 h).
For `CCn1cc(C=C(C#N)C(=O)c2c[nH]c3cc(OC)ccc23)c2ccccc21`, the IC50 was over 40 µM (MIA PaCa-2; MTT; 48 h).
`NS(=O)(=O)c1ccc(-n2nc(-c3nnc(CCl)o3)cc2-c2ccccc2)cc1` gave an IC50 of 26.3 µM (PaCa-2; fluorescence; 48 h).
For `Cc1c(-c2ccc(N3CCc4cccc(C(=O)Nc5nc6ccccc6s5)c4C3)nc2C(=O)O)cnn1CC12CC3CC(C1)CC(C(=O)NCCCCCCCCNc1cccc4c1C(=O)N(C1CCC(=O)NC1=O)C4=O)(C3)C2` (stereo not shown), the IC50 was 0.0041 µM (MOLT-4; MTS; 48 h).
For `Nc1ccccc1NC(=O)c1ccc(Cn2cnc3c(Nc4ccc(Br)cc4F)ncnc32)cc1`, the IC50 was 4.73 µM (Jurkat; MTT; 72 h).
For `CN(C)C(=O)c1cc2cnc(Nc3ccc(-c4ccc5c(=O)cc(N6CCOCC6)oc5c4)cc3)nc2n1C1CCCC1`, the IC50 was 0.21 µM (NGP; ATP luminescence; 72 h).
`Cc1ncsc1-c1ccc([C@@H](C)NC(=O)[C@H]2C[C@H](O)CN2C(=O)[C@H](NC(=O)CCNC(=O)C23CC4CC(CC(Cn5ncc(-c6ccc(N7CCc8cccc(C(=O)Nc9nc%10ccccc%10s9)c8C7)nc6C(=O)O)c5C)(C4)C2)C3)C(C)(C)C)cc1` gave an IC50 of over 1 µM (MOLT-4; MTS; 48 h).
For `CCn1cc(C=C(C#N)C(=O)c2c[nH]c3ccc(OC)cc23)c2ccccc21`, the IC50 was 15.5 µM (MIA PaCa-2; MTT; 48 h).
`Cc1ncsc1-c1ccc([C@H](C)NC(=O)[C@@H]2C[C@@H](O)CN2C(=O)[C@@H](NC(=O)CCCCCCCCCCS(=O)(=O)NC(=O)c2nc(N3CCc4cccc(C(=O)Nc5nc6ccccc6s5)c4C3)ccc2-c2cnn(CC34CC5CC(CC(C5)C3)C4)c2C)C(C)(C)C)cc1` gave an IC50 of 0.0341 µM (MOLT-4; MTS; 48 h).
The IC50 of `Cc1nc(Nc2ncc(C(=O)Nc3c(C)cccc3Cl)s2)cc(N2CC[C@H](O)C2)n1` is reported as over 10 µM (SU-DHL-2; ATP luminescence; 72 h).
With `N#Cc1ccc(-c2cc(CNc3cccc4cccnc34)on2)cc1` the IC50 was 27.2 µM (LN-229; MTS; 72 h).
`COc1cc([C@@H]2c3cc4c(cc3[C@@H](O[C@@H]3O[C@@H]5CO[C@@H](C)O[C@H]5[C@H](O)[C@H]3O)[C@H]3COC(=O)[C@H]23)OCO4)cc(OC)c1O` has an IC50 of 4.8 µM (LN-229; MTS; 72 h).
`FC(F)(F)c1cc(OCc2cc(-c3ccccn3)no2)c2ccccc2n1` gave an IC50 of over 100 µM (LN-229; MTS; 72 h).
For `COc1ccc(C=NNC(=O)c2cc(-c3ccccc3)n(-c3ccc(S(N)(=O)=O)cc3)n2)cc1OC`, the IC50 was 20.5 µM (PaCa-2; fluorescence; 48 h).
